Compound activity (PubChem BioAssay)
Rows were chosen to be rich in hits. Some 1.8% of all compounds tested hit in one or more screens of this group.
CCR6 antagonist: CCR6 (human) receptor antagonism; P51684; CHO-K1 CCR6 PathHunter beta-arrestin, luminescence, CCL20-stimulated; inhibition, % at 20 µM; 0.49% of 340,000 active;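 active means compounds whose inhibition of the agonist-driven luminescence signal at 20 µM reaches about 50%, limit read from the data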;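 further: cells stimulated with CCL20 at 14 nM final; plate controls were DMSO with CCL20 for no effect and DMSO without agonist for full effect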
CXCR6 block: blocks human CXCR6 beta-arrestin recruitment | O00574 | 0.36% of 360,000 active | inhibition, % at 20 µM | CHO-K1 PathHunter CXCR6 beta-arrestin, luminescence; in the data active means inhibition above about 34%, passing the limit was not always enough;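 further: antagonist mode with CXCL16 agonist at 10 nM final; 0% = 10 nM CXCL16 with DMSO and 100% = unstimulated wells without agonist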
APJ antagonist: blocks the human apelin receptor APJ. inhibition, % at 20 µM. CHO-K1 APJ beta-arrestin complementation, luminescence. AID 2521. P35414. 0.32% of 330,000 active;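 active means inhibition above about 40% at 20 µM, limit read from the data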;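 further: cells challenged with 10 nM apelin-13 agonist together with compound; plate controls were apelin-13 plus DMSO wells for no effect and DMSO wells lacking apelin-13 for full effect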
Target sequence (P35414 whole entry, looked up): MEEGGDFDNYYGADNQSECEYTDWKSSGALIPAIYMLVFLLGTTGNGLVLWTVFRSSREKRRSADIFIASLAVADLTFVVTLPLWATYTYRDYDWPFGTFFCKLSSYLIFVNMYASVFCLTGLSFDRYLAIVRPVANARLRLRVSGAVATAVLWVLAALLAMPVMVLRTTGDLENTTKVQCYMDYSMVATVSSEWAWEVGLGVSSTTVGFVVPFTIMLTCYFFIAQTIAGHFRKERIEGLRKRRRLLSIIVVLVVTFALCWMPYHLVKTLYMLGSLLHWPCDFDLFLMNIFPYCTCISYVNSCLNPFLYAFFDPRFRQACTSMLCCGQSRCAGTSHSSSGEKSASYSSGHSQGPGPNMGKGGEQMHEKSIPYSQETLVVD
Beta2AR agonist: agonists of human beta-2 adrenergic receptor inducing internalization; Am2.2-beta2AR cells, FAP receptor internalization, flow cytometry; response, % (no concentration beside the values); 0.43% of 340,000 active;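 active means response above a set limit, near 3 SD of response in nonfluorescent compounds, cut at about 42% in these data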
EBI2 block: EBI2 (human) antagonism. EBI2 beta-arrestin recruitment, luminescence, 7a,25-OHC stimulated. inhibition, % at 5 µM. 0.81% of 360,000 active. AID 651636; in the data active means inhibition above about 38%;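 further: enzyme fragment complementation signal reports receptor beta-arrestin coupling in cells; 0% = agonist plus DMSO wells and 100% = wells without agonist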
APJ agonist: APJ receptor agonism; activation, % at 20 µM; CHO-K1 APJ PathHunter beta-arrestin, luminescence; 0% DMSO wells, 100% apelin; P35414; 0.11% of 330,000 active;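 active means activation more than six SD over the plate average, tested at 20 µM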;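 further: 0% = DMSO alone and 100% = apelin-13 at 10 nM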
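Material: engineered CHO-K1 APJ arrestin reporter cells; amount: 1000 CHO-K1 reporter cells seeded per well; incubation: compound stimulation 90 min at 25 °C, detection 60 min; signal: luminescent beta-gal fragment complementation, chemiluminescent substrate; read-out basis: APJ agonist activity; controls: DMSO-only wells as negative, 10 nM Apelin-13 as positive control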
EBI2 conf: EBI2 (human) antagonism, single concentration confirmation; EBI2 beta-arrestin luminescence, 7a,25-OHC antagonism; 29% of 2,400 active; shares compounds with EBI2 block; inhibition, % at 5 µM;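 active means inhibition of at least 50%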
EBI2 ag: activates EBI2, counter-screen for EBI2 antagonists; shares compounds with EBI2 block; EBI2-expressing cells, agonist mode, luminescence, 60 min; 0% vehicle, 100% 7α,25-dihydroxycholesterol control; activation, % at 5 µM; 2,400 tested, under 10 active; AID 652000;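 active means activation of at least 50%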
bGal counter: beta-galactosidase inhibition counter-screen; 1% of 2,400 active; shares compounds with EBI2 block; AID 652176; purified beta-galactosidase, luminescent Galacton Star, 15 min; inhibition, % at 5 µM;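 active means replicate-average signal at least 3 plate SD below neutral wells, shown as high inhibition, flagging enzyme-inhibiting false positives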;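 further: 0% = DMSO wells with enzyme and 100% = wells lacking enzyme; higher means stronger loss of beta-gal luminescence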
* marks the source's active call; other numbers are inactive results; . = not tested or not shown; ! = repeats disagree.

SMILES	CCR6 antagonist	CXCR6 block	APJ antagonist	Beta2AR agonist	EBI2 block	APJ agonist	EBI2 conf	EBI2 ag	bGal counter
CC(C)CCNC(=O)/C=C/c1ccc(Br)cc1	16	-3	12	-7	47*	-1	50	-1	-22
O=C(COc1ccc(F)cc1)N1CCCCCCC1	2	3	13	-5	-8	0	.	.	.
O=C(c1ccc(Cl)cc1)N1CCN(S(=O)(=O)/C=C/c2ccccc2)CC1	28	-6	0	-7	92*	-3	67*	3	8
Cc1ccc(NC(=O)COC(=O)c2ccc(C)c(S(=O)(=O)N3CCOCC3)c2)cc1	1	-10	-26	2	-6	5	.	.	.
CCc1nc2ccc(C(=O)NCCOc3ccc(OC)cc3)cn2c1N(CC)Cc1ccc(OC)c(OC)c1	.	1	.	.	58*	.	38	-2	-9
CC(=O)Oc1ccc(Cl)cc1CN(C(C)=O)C1CCCCC1	6	-4	.	-1	10	.	.	.	.
Cc1[nH]c2ccc(C(=O)N3CCN(Cc4ccccc4)CC3)cc2c1C	6	-8	-13	5	65*	-1	40	3	6
CCCCSc1nc2ccc(Nc3nc(N4CCOCC4)nc(N4CCOCC4)n3)cc2s1	8	7	1	14	46*	0	24	-1	-6
COc1ccccc1N1CCN(C(=O)c2cccc(C(=O)N3CCN(c4ccccc4OC)CC3)c2)CC1	-2	13	-22	12	0	5	.	.	.
O=C(NCc1ccncc1)C1CCCCC1	6	7	-4	1	-16	2	.	.	.
O=C(NCCc1c[nH]c2ccccc12)C1CCCN(S(=O)(=O)c2ccccc2)C1 (centres undefined)	7	-8	15	-3	46*	-2	40	0	-16
CCOc1ccc(-c2nc(N)nc(C)c2-c2ccc(Cl)cc2)c(O)c1	-3	-6	-6	1	55*	-2	35	0	0
CCOC(=O)C1CCN(C(=O)/C=C/c2ccccc2)CC1	22	7	-3	8	65*	-5	51*	-2	-9
COc1ccc(N(CC(=O)NCCSc2ccccc2)S(=O)(=O)c2ccccc2)c(OC)c1	15	0	-2	14	45*	1	13	2	-12
CCOc1cc(S(=O)(=O)N2CCC(Cc3ccccc3)CC2)c(OCC)cc1-n1cnnn1	16	-1	9	-5	45*	-6	22	1	5
Cc1cccc(-n2ccc(=O)c(C(=O)Nc3ccc(S(=O)(=O)Nc4nccs4)cc3)n2)c1	24	0	9	0	3	-5	.	.	.
COc1ccccc1N1CCN(C(=O)c2cc(-c3cccc(Cl)c3)on2)CC1	-4	1	-4	23	72*	-5	34	-2	-10
CC(=O)Nc1ccc(S(=O)(=O)N2CCC(C(=O)c3ccc(Cl)cc3)CC2)cc1	9	-1	-2	-16	54*	3	19	2	9
CCCCn1nnnc1C(c1ccccc1)N1CCN(c2ncc(C(F)(F)F)cc2Cl)CC1 (centres undefined)	.	12	.	.	22	.	.	.	.
COc1ccc(/C=N/NC(N)=S)cc1OC(=O)c1cccc2ccccc12	9	9	1	7	56*	11	5	2	3
COC(=O)C1CCN(C(=O)COc2ccc(Cl)cc2)CC1	-3	2	7	3	62*	1	57*	1	10
Cc1cc(Cl)ccc1OCC(=O)Nc1cccc(S(=O)(=O)N2CCCC2)c1	10	3	1	3	9	-1	.	.	.
O=C(/C=C/c1ccc([N+](=O)[O-])cc1)N1CCN(S(=O)(=O)c2cccs2)CC1	-11	-1	-34	11	93*	1	63*	1	3
Cc1cc(Cl)ccc1OCc1nc(-c2ccc(O)cc2)n[nH]1	-1	-4	-16	2	17	3	.	.	.
O=C(CCNC(=O)c1ccccc1)NNC(=O)COc1ccccc1Cl	-5	1	7	7	4	2	.	.	.
SMILES	CCR6 antagonist	CXCR6 block	APJ antagonist	Beta2AR agonist	EBI2 block	APJ agonist	EBI2 conf	EBI2 ag	bGal counter
O=c1c2cn[nH]c2nc(SCc2c(F)cccc2F)n1-c1ccc(Cl)cc1	26	5	4	13	5	-2	.	.	.
COc1ccc(S(=O)(=O)NCC2CCCN(Cc3cn(C)nc3C)C2)cc1 (centres undefined)	12	11	9	2	3	-2	.	.	.
CC(C)C(NS(=O)(=O)c1ccccc1)C(=O)OCC(=O)NNC(=O)c1ccccc1 (centres undefined)	-2	-9	-40	-9	53*	-8	42	0	2
C=CCOC(=O)C(C#N)c1nc2ccccc2nc1N1CCN(Cc2ccccc2)CC1 (centres undefined)	27	22	11	-6	33	-5	.	.	.
COc1ccc(OCC(=O)N2CCN(S(=O)(=O)c3ccc4c(c3)OCCO4)CC2)cc1	.	-5	.	.	82*	.	55*	0	-13
COc1ccc(OCCNC(=O)c2ccc3nc(C)c(N(C)Cc4ccc(NC(C)=O)cc4)n3c2)cc1	.	-2	.	.	55*	.	16	-2	-9
COc1cccc(CNC(=O)Cn2ccc3cc(S(=O)(=O)N4CCCCCC4)ccc32)c1	17	4	-9	2	-1	1	.	.	.
CCOc1ccccc1N1CCN(C(=O)c2cc3ccccc3cc2OC)CC1	2	6	18	-2	57*	-5	31	1	9
CCN(CC)CCOC(=O)/C=C/c1ccccc1	14	-1	15	5	10	-3	.	.	.
O=C(COc1ccc(Br)cc1F)N1CCN(c2ncccn2)CC1	1	3	6	1	46*	-2	27	0	6
COc1ccccc1N1CCN(C(=S)NC(=O)/C=C/c2ccc(F)cc2)CC1	14	5	4	2	54*	-5	35	0	9
COc1cc2c(cc1[N+](=O)[O-])-c1ccc([N+](=O)[O-])cc1C2=NNC(N)=S	.	25	.	.	-11	.	.	.	.
COc1ccc(C(=O)c2ccc(Cl)cc2)cc1	7	-2	-4	5	8	-2	.	.	.
